A selection: hits, their analogues and other compounds. The true share with any hit is near 1.7%.
STEP inh = STEP phosphatase inhibitors, primary screen, biochemical, fluorescence intensity, uHTS | AID 588621, 2011 | recombinant STEP, OMFP fluorogenic substrate | actives 0.25% (n = 360,000) | Tyrosine-protein phosphatase non-receptor type 5 (Homo sapiens), P54829 | inhibition, % at 20 µM;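 active means inhibition at 20 µM, scaled per plate between control wells, above about 37%, limit read from the data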;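 further: 0% = DMSO with enzyme and substrate and 100% = substrate only without enzyme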
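Test system: STEP tyrosine phosphatase / Reagent: OMFP at 25 µM / Doses: 20 µM, 1% DMSO / Read-out: percent inhibition scaled to no-enzyme and uninhibited-enzyme controls, plate-pattern corrected / Detection: FITC-channel fluorescence of OMFP product / Medium: Bis-Tris buffer pH 6.0, 2.5 mM DTT, 0.005% Tween 20 / Schedule: 20 min at room temperature, dark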
SUMO1-SIM PPI = modulators of SUMO1 protein-protein interactions, primary screen, biochemical, uHTS. actives 0.33% (n = 360,000). Small ubiquitin-related modifier 1 (Homo sapiens), P63165. AID 602429, 2012. SUMO1 binding to a labelled peptide, TR-FRET, 1 h. inhibition, % at 20 µM; in the data active means inhibition above about 37%
Target sequence (P63165 whole entry, looked up): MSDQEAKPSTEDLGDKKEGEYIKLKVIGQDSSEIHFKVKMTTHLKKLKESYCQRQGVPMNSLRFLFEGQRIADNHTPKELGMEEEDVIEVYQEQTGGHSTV
Scp-1 inhibitor = Scp-1 phosphatase inhibitors, primary screen, biochemical, colorimetric, uHTS | Recombinant Scp1, phosphopeptide, malachite green phosphate absorbance | inhibition, % at 20 µM | actives 0.88% (n = 340,000) | AID 493091, 2011;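 active means inhibition above about 50% at 20 µM, limit read from the data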;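 further: plate controls were DMSO wells with enzyme for no effect and wells lacking enzyme for full effect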
Target sequence (Q9GZU7 76-261 limits assumed): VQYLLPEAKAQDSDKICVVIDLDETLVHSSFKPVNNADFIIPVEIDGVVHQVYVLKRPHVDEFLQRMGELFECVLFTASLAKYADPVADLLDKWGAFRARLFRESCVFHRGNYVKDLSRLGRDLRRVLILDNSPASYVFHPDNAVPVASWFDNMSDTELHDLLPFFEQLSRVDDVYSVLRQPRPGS
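Times: enzyme reaction 45 min at room temperature, colour 5 min, stabilisation 30 min. Material: SCP-1 catalytic fragment, aa 76-261. Medium: Acidic Tris acetate buffer with magnesium and detergent. Signal: colorimetric free-phosphate detection, absorbance 630 nm. Read-out basis: % inhibition of SCP-1 phosphate liberation. Reagent: Phosphorylated 17-residue peptide substrate.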
LMPTP block = LMPTP phosphatase inhibitors, primary screen, biochemical, fluorescence intensity, uHTS. Low molecular weight phosphotyrosine protein phosphatase (Homo sapiens), P24666. AID 651560, 2012. actives 0.22% (n = 360,000). recombinant LMPTP-A, OMFP fluorogenic substrate. inhibition, % at 20 µM;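 active means compounds that cut the enzyme signal by at least half of the control window in the single-dose screen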;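 further: plate controls were DMSO wells with enzyme plus substrate for no effect and substrate without enzyme for full effect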
Target sequence (P24666 whole entry, looked up): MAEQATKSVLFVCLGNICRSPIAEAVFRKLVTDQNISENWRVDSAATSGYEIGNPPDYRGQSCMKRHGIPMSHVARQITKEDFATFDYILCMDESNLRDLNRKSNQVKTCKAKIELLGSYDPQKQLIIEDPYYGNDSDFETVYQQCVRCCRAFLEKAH
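Assay system: LMPTP-A, protein tyrosine phosphatase of low molecular weight / Medium: pH 6.0 Bis-Tris buffer with DTT and Triton X-100 / Schedule: 50 min enzyme reaction at room temperature, protected from light / Measured by: endpoint fluorescence intensity from OMFP dephosphorylation / Read-out basis: % inhibition relative to no-enzyme and uninhibited control wells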
DNMT1 inh = human DNMT1 methyltransferase inhibitors, primary screen, biochemical, molecular beacon, fluorescence, HinP1I cleavage, uHTS. inhibition (reported as % activation of signal), % at 10 µM. actives 0.83% (n = 360,000). AID 588458, 2011; in the data active means inhibition above about 50%
DNMT1 interf DR = spectral interference with molecular beacon fluorescence, dose response, artefact control for DNMT1 inhibitor project, biochemical, fluorescent molecular beacon; shares compounds with DNMT1 inh; spectral interference counter-screen; IC50, µM; 200 tested, under 10 active; AID 602382, 2012; call rule not given here
DNMT1 inh conf = DNMT1 methyltransferase inhibitor retest, confirmation, biochemical, molecular beacon, fluorescence, single concentration. actives 8% (n = 2,300). inhibition, % at 10 µM. DNMT1 molecular beacon HinP1I cleavage. shares compounds with DNMT1 inh;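 active means average inhibition of at least 30% in the single-concentration confirmation test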
DNMT1 interf = beacon fluorescence artifact counter-screen | AID 602387 | shares compounds with DNMT1 inh | DNMT1 molecular beacon spectral interference counterscreen, fluorescence 485/520 | activation (fluorescence interference), % at 10 µM | actives 1% (n = 2,300);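 active means activation of at least 30% at 10 µM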;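 further: DNMT1 catalytic domain with a HinP1I cleavage step and a FAM/dabcyl DNA beacon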
* = called active by the depositor; · = no result given.

SMILES	STEP inh	SUMO1-SIM PPI	Scp-1 inhibitor	LMPTP block	DNMT1 inh	DNMT1 inh conf	DNMT1 interf	others
CCOc1ccc(N=c2cc(-c3ccc(OC)cc3)oc3ccccc23)cc1	1.3	-3.6	13.6	8.8	95.4*	1.7	3.8
CN(Cc1ccccc1)C(=O)[C@@H]1CCCN1C(=O)[C@@H]1CCCN1C(=O)c1cccs1	·	0.9	·	-1.7	·	·	·
CC(=O)c1oc2ccccc2c1NC(=O)COC(=O)c1ccc(-n2nc(C)cc2C)cc1	0.4	-0.8	16.5	19.3	54.1*	1.4	3.3
OCc1cc(-c2ccccn2)no1	-0.1	-3.1	-2.7	0.9	4.2	·	·
C=CCSC1=N/C(=C\c2cc(OC)c3c(c2)OCO3)C(=O)S1	-2.3	2.7	-6.4	10.0	73.7*	16.9	9.2
NC(=O)Cn1c(=O)n(Cc2ccco2)c(=O)c2c3c(sc21)CCCCC3	15.5	12.5	70.5*	8.3	82.9*	3.4	0.4
CC1=NOC(=O)/C1=C\c1ccc(-c2cc(Cl)ccc2Cl)o1	1.4	47.5*	10.8	0.2	81.5*	3.5	-7.6
COc1ccccc1N1CCN(C(=O)c2cccc(S(=O)(=O)N3c4ccccc4CC3C)c2)CC1 (stereo unspecified)	1.1	1.4	4.8	2.3	-8.6	·	·
O=C(COC(=O)Cc1ccc(Br)cc1)NCc1ccc(F)cc1	0.2	-1.3	-8.0	-0.7	1.3	·	·
Cc1nc2ccccc2n1CC(=O)NN	0.5	21.3	-8.0	-0.2	73.7*	1.5	4.0
Cc1ccc(CCN2CC(C(=O)NCCN3CCOCC3)CC2=O)cc1 (stereo unspecified)	·	·	-0.3	·	·	·	·
COc1ccc(CCn2c(-c3ccc(F)cc3)nc3c(c(=O)c4ccccc4n3C)c2=O)cc1OC	5.4	-28.0	-14.9	3.0	31.3	·	·
COc1ccc(Cl)cc1S(=O)(=O)N1CCN(C(=O)c2n[nH]c(=O)c3ccccc23)CC1	0.9	-5.1	-9.5	-4.2	0.9	·	·
C=CC[C@@H](CC(=O)N[C@@H](CO)Cc1ccccc1)C(=O)NC[C@@H](OC(=O)[C@@H](CC=C)Cc1ccc(F)cc1)c1ccccc1	1.1	3.1	0.6	-4.9	66.1*	1.8	3.9
NC(=O)Cn1cnc2c(nnn2-c2cccc(Cl)c2)c1=O	1.3	19.1	-3.4	-0.3	6.9	·	·
COc1ccc(-c2csc3nc(-c4ccc(C)cc4)oc(=O)c23)cc1OC	14.1	0.2	40.8	12.5	85.2*	-0.2	-8.1
CCC(c1nnc(SCc2nc3ccccc3s2)n1Cc1ccccc1)N(C)C (stereo unspecified)	2.3	-0.6	-6.2	1.3	-4.8	·	·
COc1ccc(Nc2nc(OC)nc(OC)n2)cc1	-0.8	5.9	0.8	-1.3	-3.6	·	·
COc1ccc(-c2cc(C(=O)N(C)CC(=O)Nc3cccc(F)c3)c3ccccc3n2)cc1OC	4.5	-0.3	·	1.2	-0.2	·	·
CCOCc1nnc(NC(=O)c2ccco2)s1	1.0	0.2	-6.0	-3.0	1.8	·	·
CC(C)OCCCNC(=O)c1c(N)n(/N=C/c2cccs2)c2nc3ccccc3nc12	-0.8	-3.5	-7.3	-0.3	60.2*	5.7	9.1
Cc1ccc(NC(=O)COC(=O)c2ccc(OCc3c(C)noc3C)cc2)cc1S(=O)(=O)N1CCOCC1	-1.4	2.0	-2.7	0.7	4.6	·	·
CCOC(=O)c1cc(-c2ccc(C)cc2)n(CC(=O)NCc2ccco2)c1C	0.6	0.3	-14.0	-1.4	50.1*	-1.1	2.5
COc1ccc(-c2cc3ccccc3oc2=O)cc1NC(=O)c1ccc(Br)o1	4.6	9.1	1.1	15.6	85.2*	1.8	-4.5
CCC(C(=O)Nc1ccc(C(=O)N2CCCC2)cc1)c1ccccc1 (stereo unspecified)	7.3	0.2	-6.9	-1.8	2.0	·	·
SMILES	STEP inh	SUMO1-SIM PPI	Scp-1 inhibitor	LMPTP block	DNMT1 inh	DNMT1 inh conf	DNMT1 interf	others
CCNc1nc(NCC)n2c(SCC(=O)Nc3ccc(C)c(C)c3)nnc2n1	1.2	10.9	30.3	-0.2	12.6	·	·
O=C1/C(=C\c2ccc(-c3ccccc3[N+](=O)[O-])o2)C(c2ccccc2)=NN1c1ccccc1	0.2	20.5	-19.9	3.2	62.8*	13.9	1.0
COc1ccc(/C=C2\SC(=O)N(CCCC(=O)Nc3ccc(C(=O)O)cc3)C2=O)cc1	0.6	-24.2	·	-1.1	3.9	·	·
O=C(CSc1nnc2ccccn12)Nc1cccc(-c2nc3ccccc3s2)c1	1.6	-2.0	-7.3	2.9	60.9*	0.9	-7.4
Cc1cc(OC(C(=O)O)c2ccccc2)c2c(C)c(Cc3ccccc3)c(=O)oc2c1 (stereo unspecified)	3.5	-2.0	-5.4	0.5	87.6*	1.6	6.4
COc1ccc(CCn2c(C3CCCCC3)nc3c(c(=O)c4ccccc4n3C)c2=O)cc1OC	14.5	40.8*	9.8	24.1	63.2*	-1.5	1.8
Cc1cc(C(=O)Nc2cc(C)on2)on1	-3.6	7.8	-1.2	-0.3	80.8*	5.9	0.8
CCOC(=O)c1ccc(NC(=O)N2CCN(Cc3ccccc3)CC2)cc1	-2.6	0.4	-0.8	-2.1	-0.9	·	·
CCOc1ccc(-c2nn(-c3ccccc3)cc2/C=C2\SC(=S)N(Cc3ccco3)C2=O)cc1	4.9	0.9	0.6	0.1	13.8	·	·
CC1=C/C(=C\c2ccc(Br)o2)C(=O)O1	24.3	6.2	82.2*	11.1	105.7*	46.2*	-2.1	DNMT1 interf DR=>99
O=C(O)CSc1cc(C(=O)c2ccccc2O)cn2c(=O)c3c(-c4ccccc4)csc3nc12	4.6	17.4	17.6	16.4	58.9*	20.7	-2.0
COC(=O)c1sc(N2C(=O)c3oc4ccccc4c(=O)c3C2c2cccs2)nc1C (stereo unspecified)	-2.8	-11.2	1.1	-2.3	60.1*	1.6	-3.0
COC(=O)c1cc(S(=O)(=O)N2CCC(c3cc(OC)ccc3OC)C2)c[nH]1 (stereo unspecified)	-3.8	-0.5	-9.1	0.6	-5.3	·	·
COc1ccc(-c2nn(-c3ccccc3)cc2/C=C2/SC(=S)N(CCC(=O)O)C2=O)cc1	17.8	11.3	85.5*	-0.4	75.0*	88.9*	-6.1	DNMT1 interf DR=>99
CN(CC(=O)Nc1cccc(F)c1)C(=O)c1ccc(N2C(=O)c3ccccc3C2=O)cc1	-2.8	-11.0	-1.7	0.7	21.0	·	·
CCN(CC)S(=O)(=O)c1ccc(-c2nnc(SCC(=O)N3CCc4ccccc43)o2)cc1	1.9	-5.0	-5.2	-2.6	54.2*	1.1	-1.8

Screens as filed in PubChem.
